# Shown are actives, neighbours in structure and some others; about 2.9% of the full set was active somewhere.
# PolyA inhibitor: polyadenylation inhibitors in yeast reporter cells, primary screen, luminescence, S. cerevisiae; S. cerevisiae SKY197-pL101 polyadenylation reporter, beta-gal luminescence; efflux-impaired pdr1/pdr3 knockout yeast; score 100 = 6 SD above DMSO; activity score, % at 12 µM; actives 0.02% (n = 300,000);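 active = lowest replicate activity score at least 50, where 100 means six control SD above control mean; inconclusive = lowest score under 50 but half or more replicates reach 50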;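 note: yeast exposed to compound for 9 h at 30 °C; higher score means more reporter readthrough which indicates perturbed polyadenylation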
# NALP1 yeast inh: NALP1 inflammasome inhibitors in reconstituted yeast, colorimetric, S. cerevisiae, triplicate retest. S. cerevisiae NALP1/ASC/caspase-1 growth, X-gal OD620, 72 h. actives 0.61% (n = 280,000). inhibition, % at 10 µM; in the data active = inhibition mostly above about 24%, no sharp cut-off; inactive = mostly below about 32%
# IMP-1 inh: IMP-1 metallo-beta-lactamase inhibitors, primary screen, biochemical, epi-absorbance readout, Pseudomonas aeruginosa enzyme | metallo-beta-lactamase IMP-1 (Pseudomonas aeruginosa) | purified IMP-1, nitrocefin hydrolysis, epi-absorbance fluorescence | inhibition, % at 5.6 µM | actives 0.45% (n = 290,000) | AID 1556, 2009;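 active = inhibition above the mean plus 3 SD of all compounds in the same screening run, cut at about 4.5% in these data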;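 note: 0% = IMP-1 with DMSO and 100% = DMSO wells lacking enzyme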
#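 System – purified recombinant IMP-1 beta-lactamase · Input – IMP-1 dispensed at 0.2 nM · Timing – 15 min preincubation plus 25 min reaction at 25 °C · Signal – Epi-absorbance fluorescence, 480 nm excitation, 530 nm emission · Measure – percent IMP-1 inhibition derived from blank-referenced optical density · Controls – Enzyme-plus-DMSO low control, enzyme-free DMSO high control · Replication – singlicate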
# Mot1-301 SUMO: yeast Mot1-301 growth rescue at high temperature, primary screen, SUMOylation pathway inhibitor project, S. cerevisiae, ATP luminescence, 38.5C. growth rescue, % at 18.8 µM. AID 2716, 2010. actives 1% (n = 320,000). S. cerevisiae Mot1-301 growth rescue; percent above DMSO median, 100 means doubled;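 active = every valid replicate shows activation above 250% relative to neutral control wells; inactive = the rest, any valid replicate at or below 250%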;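 note: OY570 slx delta 5 strain wells were the positive control but not used for scaling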
# NALP3 yeast inh: NALP3 inflammasome inhibitors in reconstituted yeast, primary screen, luminescence, uHTS; inhibition, % at 10 µM; Yeast reconstituted NLRP3/ASC/caspase-1, beta-gal luminescence, 24 h; actives 0.39% (n = 330,000);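 active = inhibition of 50% or more; inactive = inhibition below 50%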;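 note: plate controls were induced DMSO wells for no effect and uninduced yeast grown without galactose for full effect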
# VIM-2 inhibitor: VIM-2 metallo-beta-lactamase inhibitors, primary screen, biochemical, epi-absorbance readout, Pseudomonas aeruginosa enzyme; purified VIM-2, nitrocefin hydrolysis, epi-absorbance fluorescence; inhibition, % at 5.6 µM; actives 0.89% (n = 290,000); AID 1527, 2009;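 active = inhibition above the mean of all tested compounds plus 3 SD, cutoff set per screening run, cut at about 7.5% in these data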;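 note: red hydrolysis product quenches plate fluorescence so inhibitors raise well fluorescence; 0% = enzyme with DMSO and 100% = DMSO without enzyme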
# * hit, by the source's call; u = inconclusive; x = no result given; + = active, no number.
SMILES,PolyA inhibitor,NALP1 yeast inh,IMP-1 inh,Mot1-301 SUMO,NALP3 yeast inh,VIM-2 inhibitor
CC1CCCC(C)N1/N=C/c1c[nH]c2ccc(Br)cc12 (stereo not drawn),-9,65*,-2,-12,5,0
COC(=O)C[C@]1(C(=O)OC)CN(C#N)N(c2ccc(Cl)cc2)C12c1ccccc1-c1ccccc12,-31,-2,-2,412*,26,-1
COC(=O)[C@]12OC[C@]34C([C@@H](O)[C@@H]1O)[C@]1(C)CC(=O)C(O)=C(C)[C@@H]1C[C@H]3OC(=O)[C@H](O)[C@@H]24 (stereo partly drawn),u,0,x,7,14,x
COc1ccc2oc3c(c2c1)NC(=O)CN=C3c1ccccc1,-6,23*,0,194,13,-2
CN1CCC(N(C)c2nc(-c3ccc([N+](=O)[O-])cc3)nc3ccccc23)CC1,-8,23,-2,x,x,9.9*
O=c1[nH]c(=S)n(-c2ccccc2F)c(O)c1C=Nc1ccc(N2CCOCC2)cc1,-1,9,-3,+,6,-4
C=CCn1c(O)c(/C=C2/C=c3ccccc3=N2)c(=O)[nH]c1=S,-10,6,11*,-8,x,1
Cc1ccc2[nH]c(C)c(CCNCc3cccnc3)c2c1,20,13,-1,3,14,-1
C[C@]12CCC3C(CC[C@H]4C[C@H](O)CC[C@]34C)C1CC(=O)[C@@H]2O (stereo partly drawn),x,x,x,9,49,x
C=CCn1c(O)c(/C(CC)=N/NC(=S)Nc2ccccc2)c(=O)[nH]c1=O,9,-6,-2,102,7,8.9*
Cc1ccc(N=C(N(C)C)P(=O)(N(C)C)N(C)C)cc1,2,24*,-2,296,11,-5
COc1cc(OC)c2c(c1)OCC1CON(C)C21 (stereo not drawn),10,-8,-2,47,-3,-4
O=C(O)c1ccccc1-c1ccc(C=C2C(=O)N(c3ccccc3)C(=S)N(c3ccccc3)C2=O)o1,-18,-3,14*,-5,14,1
O=C1N[C@H](Cc2ccccc2)C(=O)N2[C@@H]3[C@H](C[C@@H]12)c1ccccc1N3OOSc1ccccc1,7,x,x,282,13,x
C=CCn1c(O)c(/C(C)=N/NC(=S)Nc2ccccc2)c(=O)[nH]c1=O,-13,x,0,11,11,4
COC(=O)C1=C(c2ccc(F)cc2F)C[C@@H]2CC[C@H]1N2C(=O)NCCOc1ccccc1,x,x,x,11,13,x
CC(C)(C)n1cc(C(=O)c2ccccc2OCCCF)cn1,-2,16,-1,-8,13,11*
CN(C)C(=S)SSC(=S)N(C)C,8,64*,-5,-12,x,-2
Cc1cc(OCC(=O)NCc2ccc(S(N)(=O)=O)cc2)c2c3c(c(=O)oc2c1)CCC3,-1,20,-3,-6,1,9.4*
CN(C)[C@@H]1C(=O)C(C(N)=O)=C(O)[C@@]2(O)C(=O)C3=C(O)c4c(O)ccc(Cl)c4[C@@](C)(O)C3C[C@@H]12 (stereo partly drawn),x,132*,0,x,x,2
CC(=Nc1ccccc1N)c1c(O)n(C)c(=O)[nH]c1=O,13,15,0,-10,15,2
COc1ccc(C(O)CNC(C)C)c(F)c1OC (stereo not drawn),0,x,x,3,17,x
CN1CCC(c2c[nH]c3ccccc23)C1 (stereo not drawn),6,21,-2,-13,15,-2
CN1CCN(c2cc(N3CCCC3)c([N+](=O)[O-])cc2F)CC1,-27,24,-3,332*,22,-5
CCOC(=O)C1=CC(=C2C(=O)N(CC)C(=S)N(CC)C2=O)c2ccccc2O1,15,-6,6.2*,6,2,-2
SMILES,PolyA inhibitor,NALP1 yeast inh,IMP-1 inh,Mot1-301 SUMO,NALP3 yeast inh,VIM-2 inhibitor
CCN1C(=O)C(=C2C=C(C)OC(C)=C2)C(=O)N(CC)C1=S,-17,-19,-1,x,26,-2
CCCCn1c(O)c(C(C)=NCCN2CCOCC2)c(=O)[nH]c1=O,-16,11,0,x,15,-4
Cc1ccc(NC(=O)[C@@H](NC(=O)N2C[C@H]3C[C@@H](C2)c2cccc(=O)n2C3)C(C)C)cc1,10,8,-2,-17,-1,-1
COc1cc(/C=C/c2nc3ccccc3c(=O)n2-c2cccc(O)c2)ccc1O,61*,x,-2,x,6,-1
COC(=O)C1=C(c2ccc(F)cc2F)C[C@@H]2CC[C@H]1N2C(=O)N1CCC(O)(c2ccc(Cl)cc2)CC1,x,x,x,-5,14,x
O=c1ccc2c(O)c3ccoc3cc2o1,x,x,x,x,13,x
CCc1ccc(-n2c(O)c(/C=N/NC(=O)c3ccncc3)c(=O)[nH]c2=O)cc1,5,40,13*,24,-3,-3
C=C1[C@@H](OC(C)=O)[C@]23C[C@@H]1[C@@H](OC(C)=O)CC2[C@]12C4C[C@H]3[C@H]1N(CC)C[C@]4(C)CC[C@@H]2O (stereo partly drawn),-4,x,x,2,20,x
O=CC(Br)P(=O)(N1CCOCC1)N1CCOCC1 (stereo not drawn),14,25,-1,-13,-5,-1
Cc1cc(OCc2nn[nH]n2)c2c3c(c(=O)oc2c1)CCCC3,-10,10,1,17,-13,9.0*
CCc1ccc(C(=O)C23CN4CN(CN(C4)C2)C3)cc1,20,6,-3,351*,17,-6
ClCCN1CCN(c2ccnc3cc(Cl)ccc23)CC1,4,23,3,-3,21,2
C/C=C/CC#N,x,x,x,50,18,x
C[C@]12CCC3C(CC[C@H]4C[C@H](O)CC[C@]34C)C1C[C@@H](O)[C@@H]2O (stereo partly drawn),x,x,x,-9,44,x
CCCCn1c(O)c(C(CC)=NCCN2CCOCC2)c(=O)[nH]c1=O,2,44*,-4,-10,27,-3
Cc1cccc(CNCCc2c[nH]c3ccccc23)c1,-6,12,0,286*,17,1
O=c1[nH]c(O)c(N=Nc2cc(C(F)(F)F)ccc2Cl)c(=O)[nH]1,1,9,0,-9,13,11*
O=C(O)c1c[nH]c2ccc(S(=O)(=O)N(CCCl)CCCl)cc12,16,40*,-2,5,8,-2
O=c1[nH]c2ccccc2o1,x,24,-1,1,-4,-1

# Assay outcomes as filed in PubChem.
